# Results from different studies.
# Each line is one published result; the experiments were not run side by side.
# Cell line: Vero
# Observed: cell growth or viability
Structure (SMILES),technique,tested at,time,measurement,result
CO[C@@]12[C@H](COC(N)=O)C3=C(C(=O)C(C)=C(N)C3=O)N1C[C@@H]1N[C@@H]12,resazurin,,,CC50,0.39 µM
COC(=O)COc1c(Cc2cc(C(C)(C)CC(C)(C)C)cc(-n3nc4ccccc4n3)c2OCC(=O)OC)cc(C(C)(C)CC(C)(C)C)cc1-n1nc2ccccc2n1,MTT,10 µM,48 h,viability,89.5%
O=C(Cn1ccnc1[N+](=O)[O-])NCc1ccccc1,MTT,,,CC50,142 µM
CC1(F)CN(C(=O)Cn2c(=O)c(C(=O)NCc3ccc(Cl)cc3)cc3nc(N4CCNC4=O)cnc32)C1,CCK-8,,5 days,CC50,> 40 µM
O=C(NNC(=O)c1cc2ccccc2s1)c1ccc([N+](=O)[O-])o1,MTT,,48 h,CC50,75 µM
CCCN(CCc1cccs1)[C@H]1CCc2c(O)cccc2C1,resazurin,,,CC50,9.48 µM
CN1CCN(c2cnc3c(cc(C(=O)NCc4ccc(Cl)cc4)c(=O)n3CC(=O)N3CC(C)(F)C3)n2)C1=O,CCK-8,,5 days,CC50,> 40 µM
CN(C)c1ncnc2c1ncn2[C@@H]1O[C@H](CCl)[C@@H](NC(=O)[C@H](CSC(c2ccccc2)c2ccccc2)NC(=O)OC(C)(C)C)[C@H]1O,MTT,,,CC50,> 100 µM
